# PMI act: increases human mannose-6-phosphate isomerase activity | purified human PMI, coupled resazurin fluorescence, 20 min; active compounds read high; 1 = vehicle control, 0 substrate-free wells | activation factor at 20 µM | hit rate 0.005% among 190,000 | AID 1214;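 active = activation factor of 2 or more at 20 µM, relative to plate controls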
# Target sequence (P34949 whole entry, looked up): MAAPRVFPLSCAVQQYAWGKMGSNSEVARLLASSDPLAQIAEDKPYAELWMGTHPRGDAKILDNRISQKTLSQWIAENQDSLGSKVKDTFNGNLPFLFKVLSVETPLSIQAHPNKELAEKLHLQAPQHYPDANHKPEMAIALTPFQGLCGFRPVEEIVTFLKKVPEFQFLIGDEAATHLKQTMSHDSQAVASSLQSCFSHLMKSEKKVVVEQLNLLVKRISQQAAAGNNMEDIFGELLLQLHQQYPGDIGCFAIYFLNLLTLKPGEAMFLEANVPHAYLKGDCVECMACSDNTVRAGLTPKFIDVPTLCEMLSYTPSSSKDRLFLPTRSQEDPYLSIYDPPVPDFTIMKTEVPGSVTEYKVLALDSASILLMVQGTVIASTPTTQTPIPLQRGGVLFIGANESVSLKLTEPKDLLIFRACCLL
# TbHK1 inh: blocks Trypanosoma brucei hexokinase 1 activity | hit rate 0.11% among 220,000 | inhibition, % at 10 µM | AID 1430 | recombinant TbHK1, G6PDH-coupled NADH A340;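 active = inhibition of 50% or more in the single-dose primary screen; inactive = inhibition below 50%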
# PMI act hi M6P: increases human PMI activity with near-saturating mannose 6-phosphate. P34949. coupled PMI enzyme assay, resazurin fluorescence, 20 min; active compounds read high; 1 = untreated enzyme, 0 = substrate-free blank. activation factor at 20 µM. hit rate 0.34% among 190,000;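 active = activation factor of 2 or more at 20 µM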
#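 Test system: human phosphomannose isomerase with PGI, G6PDH, diaphorase coupling enzymes / Doses: 20 µM compound, 1% DMSO / Times: enzyme reaction with compound 20 min at room temperature / Measured by: Diaphorase-driven resazurin-to-resorufin fluorescence, excitation 544, emission 590 nm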
# G6PDH counter: inhibits Leuconostoc G6PDH, flagging false hits in G6PDH-based assays; Purified L. mesenteroides G6PDH, diaphorase/resazurin coupled fluorescence, 45 min; inhibition, % at 5 µM; hit rate 0.12% among 200,000; in the data active = inhibition above about 50%
# Redox H2O2 prof: compounds producing H2O2 with reducing agent – biochemical, NIH compound library profiling, artefact control for MLSCN library redox annotation, primary screen; hit rate 0.03% among 200,000; activation, % at 10 µM; DTT-dependent redox cycling H2O2, phenol red/HRP absorbance; 100% = 100 µM peroxide control, 0% = buffer;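 active = activation of at least 50% relative to the plate's high and low controls in the primary single-dose screen; inactive = activation below 50%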;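 also: compound incubated with DTT at 0.8 mM final as the reducing agent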
# p97 ATPase inh: blocks human p97 ATPase activity; P55072; recombinant p97 ATPase, Kinase-Glo ATP luminescence, 3 h; inhibition, % at 8 µM; hit rate 0.42% among 220,000; AID 1481; in the data active = inhibition above about 15%;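 also: 0% = DMSO vehicle and 100% = wells lacking enzyme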
# p97 inh conf: confirmation of human p97 ATPase inhibitors. shares compounds with p97 ATPase inh. recombinant p97 ATPase, Kinase-Glo ATP luminescence. inhibition, % at 8 µM. hit rate 44% among 760. AID 1517;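 active = percent inhibition of p97 ATPase above a set limit, the primary screen's mean plus 3 SD, cut at about 15% in these data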;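 also: 0% = DMSO wells and 100% = wells lacking p97 protein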
# The depositor's hits bear a star; . = no result given. The list is not random: actives were taken first. Their share in the collection is about 0.91%.
SMILES,PMI act,TbHK1 inh,PMI act hi M6P,G6PDH counter,Redox H2O2 prof,p97 ATPase inh,p97 inh conf
CC(=O)Nc1cccc(NC(=O)CS(=O)(=O)c2cn(CC(=O)N3CCOCC3)c3ccccc23)c1,1.1,-3.5,1,-4.4,-2.9,2.5,.
N=c1c(C(=O)NCc2ccccc2)cc2c(=O)n3ccccc3nc2n1Cc1ccco1,1,-4.4,1,-1.4,0.9,22.8*,13.1
C#CCOCCOCCOCCNc1nc(N2CCN(C(=O)[C@H](CCCCN)n3cc([C@@H](N)CO)nn3)CC2)nc(N2CCN(C(=O)[C@H](Cc3cc4ccccc4[nH]3)n3cc([C@@H](N)Cc4ccc(O)cc4)nn3)CC2)n1,1.2,11.0,1.2,7.8,-1.6,7.3,.
Cn1cc([N+](=O)[O-])c(C(=O)Nc2nccs2)n1,0.9,-5.9,1,11.6,-0.7,17.4*,6.9
C=CCNC(=S)Nc1ccc2nsnc2c1,1.1,-18.2,0.9,25.1,-0.2,28.6*,1.0
COc1cc2c(cc1NC(=O)c1cc(-c3ccccn3)nc3ccccc13)oc1ccccc12,0.9,-21.6,1,-9.6,-0.2,3.4,.
NS(=O)(=O)c1ccc(CCNc2ncnc3c2c(-c2ccccc2)cn3-c2ccc(F)cc2)cc1,0.9,-3.5,0.8,-39.9,2.7,29.6*,24.2*
O=[n+]1c2c(n([O-])c3cc(Br)ccc31)CCCC2,1,-21.3,1,-14.7,-0.1,2.0,.
NCCCC[C@@H]1NC(=O)c2cc([N+](=O)[O-])cc(I)c2SC[C@@H](C(=O)NCC(N)=O)NC(=O)CNC1=O,1.1,-15.3,1.1,10.8,0.4,4.2,.
Cc1[nH]n(-c2ccccc2)c(=O)c1C(c1cccc([N+](=O)[O-])c1O)c1c(C)[nH]n(-c2ccccc2)c1=O,1,-5.2,0.9,-0.3,-0.2,23.6*,5.7
N#C/C(=C(/O)c1cc2ccccc2o1)c1nc2ccccc2s1,.,-33.0,.,.,.,25.6*,24.2*
Cc1ccc2c(c1)N(CC(=O)NC1CCC(C)CC1)C(=O)CO2 (stereo not given),1,20.6,1,6.0,0.8,2.1,.
O=C(Nc1ccccc1)C1CC2CCCC(C1)C2=O (stereo not given),0.8,-2.4,0.9,15.0,2.4,16.8*,5.7
Cn1c(SCc2cccc(Br)c2)nnc1-c1ccccn1,.,2.9,.,.,.,0.0,.
CN(C(=S)Nc1cccnc1)c1ccc(O)cc1,0.4,4.9,0.3,11.8,-0.2,17.6*,7.0
O=C(Oc1ccc(/C=N/O)cc1)c1ccccc1,0.9,-4.3,0.9,-0.8,2.5,5.7,.
COc1ccc(-c2ncncc2-c2csc(C)n2)c(O)c1OC,1,-12.9,1,0.4,0.1,6.6,.
Clc1nc2c(-c3ccccc3)nnn2c2ccccc12,.,-8.8,.,.,.,16.7*,25.5*
CCC(=O)NNc1nc2c(C)cc(C)cc2s1,1,16.2,1,1.9,-9.2,15.2*,6.2
C[N+](C)(CC#N)C/C=C\c1ccccc1,1,4.7,1,7.2,-0.7,16.7*,4.5
COc1ccc(OC)c2sc(NC(=O)CCSc3ccccc3)nc12,1,-0.4,1,-23.0,-0.7,4.8,.
O=C1/C(=C/c2ccco2)SC(=S)N1c1cccnc1,.,16.0,.,.,.,18.4*,14.1
COc1ccc(C(=O)Nc2n[nH]c(-c3ccncc3)n2)cc1,1.1,1.8,1.1,-0.3,-3.5,3.5,.
O=C(O)c1ccccc1SCC(=O)N1c2ccccc2Sc2ccccc21,0.9,-3.9,1,9.4,1.4,66.1*,-1.3
COC(=O)CCCCC1SCC(NC(=O)c2ccccc2)C1=O (stereo not given),1,7.6,1,3.2,-1.2,16.5*,3.9
SMILES,PMI act,TbHK1 inh,PMI act hi M6P,G6PDH counter,Redox H2O2 prof,p97 ATPase inh,p97 inh conf
CC(=O)c1cccc(NC(=O)C2C(c3ccccc3)C2(Cl)Cl)c1 (stereo not given),0.8,4.6,0.8,1.3,-0.3,27.7*,31.8*
COc1cccc(C(=O)NCc2ccc3c(c2)cc(C)n3C)c1,1,8.5,1,1.0,-9.1,20.3*,8.0
C=CCN1C(=O)N(/C=C/C)c2cccc3cccc1c23,0.6,-13.8,0.6,-30.1,-1.4,15.3*,5.9
CC(C)(C)C(=O)Nc1sc(-c2ccccc2)cc1C(=O)O,.,-32.7,.,.,.,17.7*,3.3
Cc1nnc(C)c2c(C)n(-c3ccccc3N)c(C)c12,0.8,5.8,0.4,15.2,-0.8,-3.4,.
O=C1CC(c2ccc(O)cc2)Oc2cc(O)cc(O)c21 (stereo not given),0.9,-24.6,0.7,23.0,0.3,6.1,.
O=C(CN1CCN(CCN2C(=O)c3cccc4cccc(c34)C2=O)CC1)c1ccc(Cl)cc1,1.7,-3.3,2.6*,-19.4,-0.2,2.3,.
CC1CCc2c(sc(NS(=O)(=O)c3ccccc3)c2C(=O)OC(C)C)C1 (stereo not given),0.9,4.5,0.8,5.7,-0.1,-9.7,.
COc1cc(/C=C2/SC(=O)NC2=O)ccc1Oc1ccc([N+](=O)[O-])cc1[N+](=O)[O-],.,-56.2,.,.,.,5.9,.
CC(=O)Nc1ccc(NC(=O)COC(=O)CCc2nc3ccccc3s2)cc1,1.1,0.5,1.1,4.0,0.1,5.3,.
S=C(Nc1ccc(Cl)cc1)Nc1cccc2cnccc12,0.7,-6.9,0.9,32.6,1.1,18.2*,5.2
COc1ccc(CCC(=O)Nc2ccccc2C(F)(F)F)cc1,1,1.3,1,8.9,-0.4,3.0,.
CCC(Sc1nc(C)cc(=O)[nH]1)C(=O)Nc1ccc(Cl)cn1 (stereo not given),1,-5.4,0.9,0.0,-0.8,14.9*,.
Fc1ccccc1-c1nc(NCc2ccco2)c2ccccc2n1,1,4.9,1,-1.6,0.0,21.5*,28.0*
Clc1ccc2c(Cl)c(-c3nnc(-c4ccccc4)o3)sc2c1,.,-4.6,.,.,0.6,1.1,.
C=CCOc1cccc(C(=O)N2CCCC(CNS(=O)(=O)c3cccs3)C2)c1 (stereo not given),0.9,1.8,0.9,13.4,-0.1,2.6,.
COc1ccc2c(c1)c(/C=N/Nc1nc3ccccc3[nH]1)c(C)n2C,.,-51.7,.,.,.,32.7*,10.6
O=C(CSc1n[nH]c(=O)[nH]c1=O)c1ccc([N+](=O)[O-])cc1,.,-8.9,.,.,.,4.0,.
C=CCNCC(O)COc1ccc(C(C)=O)cc1OC (stereo not given),.,-4.3,.,.,.,18.1*,10.3

# Screening data deposited in PubChem by several laboratories.
